NSD2 inh: NSD2 histone methyltransferase inhibitors, primary screen, biochemical, AlphaScreen, single concentration, set 2; Histone-lysine N-methyltransferase NSD2 (Homo sapiens), O96028; NSD2 peptide methylation, 120 min; inhibition, % at 12.5 µM; AID 743445, 2014; hit rate 0.54% among 310,000; in the data active = inhibition above about 50%
Casp6 inh: human caspase-6 inhibitors, primary screen, biochemical, VEID-R110 fluorescence, single point, set 2; purified caspase-6, Z-VEID-R110 cleavage fluorescence; inhibition, % at 12.5 µM; hit rate 0.53% among 350,000; P55212;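 active = mean inhibition across replicates at least about 35%, with every replicate also reaching that limit, limit read from the data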;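 also: 0% = median of neutral control wells and 100% = no fluorescence left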
UCH37 DUB inh: inhibitors of human UCH37 deubiquitinase, primary screen, biochemical, Ub-AMC cleavage, fluorescence. Ubiquitin carboxyl-terminal hydrolase isozyme L5 (Homo sapiens), Q9Y5K5. purified proteasome/UCH37. inhibition, % (concentration not given with the values). hit rate 0.33% among 330,000. AID 588478, 2011;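 active = mean inhibition over replicate wells above about 20%, limit read from the data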;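 also: 0% = compound-free wells with enzyme and 100% = wells lacking proteasome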
Target sequence (Q9Y5K5 whole entry, looked up): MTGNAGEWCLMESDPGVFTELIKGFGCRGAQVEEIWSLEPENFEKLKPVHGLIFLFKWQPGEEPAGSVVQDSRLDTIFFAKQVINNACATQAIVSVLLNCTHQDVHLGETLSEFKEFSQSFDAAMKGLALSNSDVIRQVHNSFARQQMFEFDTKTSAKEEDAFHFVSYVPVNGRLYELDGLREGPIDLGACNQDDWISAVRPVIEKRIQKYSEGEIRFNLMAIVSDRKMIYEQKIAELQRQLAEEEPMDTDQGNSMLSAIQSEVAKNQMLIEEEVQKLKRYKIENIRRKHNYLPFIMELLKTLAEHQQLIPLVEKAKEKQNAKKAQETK
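Material: human UCH37 enzyme supplied as purified proteasome complex / Amount: 0.15 nM proteasome as dispensed / Buffer or medium: pH 7.4 Tris-HCl (50 mM) with ovalbumin, ATP-MgCl2, DTT / Times: preincubation 30 min, reaction 25 min, room temperature / Technique: AMC fluorescence from Ub-AMC cleavage, excitation 355 nm, emission 460 nm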
FGF22 binding: binders of human FGF22 protein, primary screen, FGF22 synaptogenesis inhibitor project, biophysical, thermal shift, single point | Fibroblast growth factor 22 (Homo sapiens), Q9HCT0 | recombinant FGF22 thermal shift, SYPRO orange fluorescence; percent of sucrose octasulfate shift, DMSO zero | activity (Tm shift, normalised), % at 9.99 µM | hit rate 1.5% among 340,000;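 active = mean Tm shift, scaled 0 neutral to 100 positive control, at about 1.3% or above, every replicate too, limit read from the data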
SIRT5 inh: SIRT5 desuccinylase inhibitors, primary screen, biochemical, fluorescence imaging, single point, set 5; Purified SirT5, succinyl-peptide AMC, trypsin-coupled fluorescence; inhibition, % at 15 µM; hit rate 1.1% among 330,000; in the data active = inhibition above about 15%
Target sequence (Q9NXA8 whole entry, looked up): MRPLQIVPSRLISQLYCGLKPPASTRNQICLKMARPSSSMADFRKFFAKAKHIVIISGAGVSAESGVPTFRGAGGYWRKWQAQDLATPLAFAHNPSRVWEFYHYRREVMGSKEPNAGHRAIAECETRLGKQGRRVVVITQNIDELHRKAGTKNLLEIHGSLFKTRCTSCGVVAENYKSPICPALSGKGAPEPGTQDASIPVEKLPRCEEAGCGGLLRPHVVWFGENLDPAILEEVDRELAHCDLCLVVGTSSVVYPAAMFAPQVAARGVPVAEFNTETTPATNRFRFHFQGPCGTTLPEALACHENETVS
Active calls of the source: *; . = not tested or not shown. In the library only some 2.6% were active in any assay of this set; here they are far more common.

SMILES	NSD2 inh	Casp6 inh	UCH37 DUB inh	FGF22 binding	SIRT5 inh
Cc1ccc(-c2nnn(CC(=O)N(Cc3ccco3)C(C(=O)NC(C)(C)C)c3ccc(C)o3)n2)o1 (stereo not given)	4.0	3.9	1.4	0.2	18.2*
COc1ccc(S(=O)(=O)N2CCC(C(=O)NCCN3CCOCC3)CC2)cc1C	-1.5	0.3	-1.0	-0.3	7.1
O=C(NCc1cccnc1)c1c(O)c2cccc3c2n(c1=O)CCC3	0.9	2.3	-4.1	43.1*	.
Cn1cnc2nc(Cl)nc(Cl)c21	.	0.2	3.8	0.0	3.8
COc1cc(C=NNC(=Nc2ccc(C)cc2)c2nc3ccccc3s2)ccc1O	.	.	-22.5	.	.
Cc1cc(C)cc(N=Cc2ccc([N+](=O)[O-])s2)c1	1.7	.	10.4	.	.
C[C@@H]1CN([C@@H](C)CO)C(=O)Cc2cc(NS(C)(=O)=O)ccc2O[C@@H]1CN(C)C(=O)Nc1ccccc1	.	2.5	.	0.0	-0.4
CC(C)NC(=O)Nc1ccc2c(c1)C(=O)N(C)[C@@H]1CC[C@@H](CC(=O)NC3CCCCC3)O[C@H]1CO2	.	.	.	0.0	.
CC(=O)N1[C@@H]2Cn3c(ccc(-c4ccccc4)c3=O)[C@H]1[C@@H](C(=O)N1CCCCC1)[C@@H]2CO	.	1.8	.	-0.1	-31.8
CCCCNC(=O)c1ccc2c(c1)ncn2C1CCCC1	0.0	.	-2.8	.	.
CCC(=O)Nc1ccc2c(c1)C(=O)N(C)C[C@@H](OC)[C@H](C)CN(CC1CCCCC1)[C@@H](C)CO2	.	.	.	0.1	21.5*
Cc1cccc2sc(NC(=O)C3CC3)nc12	-2.5	0.8	1.2	-0.2	23.8*
Cc1ccc(C(=O)/C=C/c2cc(C#N)n(C)c2C)cc1	3.4	0.2	2.1	-0.2	21.9*
Cc1c(Nc2ccc(C=O)cc2)c(=O)n(-c2ccccc2)n1C	-1.9	2.7	7.4	42.9*	3.4
COc1ccccc1C=NNC(=O)CNC(=O)c1ccc(S(=O)(=O)N2CCCC2)cc1	.	.	-4.0	.	.
Cc1ccc(S(=O)(=O)Nc2ccc3c(c2)C(=O)N([C@H](C)CO)C[C@@H](C)[C@H](CN(C)C(=O)CCCN(C)C)OCCCC[C@@H](C)O3)cc1	.	-2.3	.	-0.2	-3.1
O=C(Nc1cc(F)ccc1F)N[C@H]1CC[C@@H](CCn2cc(C3CCCCC3)nn2)O[C@H]1CO	.	-0.5	.	-0.3	-9.6
C[C@@H]1CN([C@H](C)CO)C(=O)c2cc(-c3ccccc3F)cnc2O[C@H]1CN(C)C(=O)C1CCCCC1	.	-0.5	.	-0.2	3.1
C[C@H](CO)N1C[C@H](C)[C@H](CN(C)Cc2ccccc2F)Oc2cc(C#CC3CC3)ccc2S1(=O)=O	.	-1.1	.	0.1	43.4*
COC(=O)NC1(C(F)(F)F)C(=O)Nc2c1c(=O)n(C)c(=O)n2C (stereo not given)	0.6	-0.7	4.4	42.9*	1.4
O=C(Nc1ccccc1)Nc1ncc([N+](=O)[O-])s1	13.8	7.4	10.0	.	7.6
COc1cccc(C(=O)Oc2ccc(N3C(=O)CCC3=O)c(C)c2)c1	-1.4	9.5	5.9	0.2	15.6*
O=C(C[C@@H]1CC[C@H]2[C@@H](COC[C@@H](O)CN2C(=O)c2cccnc2)O1)NCc1ccc(Cl)cc1	.	1.1	.	0.1	0.2
O=C(CSc1cccc[n+]1[O-])Nc1ccc(Br)cc1Br	1.2	-1.7	0.4	-0.2	-6.6
COC(=O)c1ccc(COc2ccc(/C=C(\C#N)c3nc4ccccc4[nH]3)cc2OC)o1	.	.	-11.4	.	.
SMILES	NSD2 inh	Casp6 inh	UCH37 DUB inh	FGF22 binding	SIRT5 inh
CCN(CC)CCSc1nc(O)c(-c2ccccc2)c(=O)n1-c1ccccc1	5.1	-3.4	1.0	0.0	16.3*
CCOc1ccc(C2=NNC(c3cccs3)=Nc3ccc(OC)cc32)cc1OCC	1.7	.	9.5	.	.
O=C(COC(=O)c1cccs1)NCC1CCCCC1	0.0	0.4	1.6	43.4*	-2.0
COc1ccc(NC(=O)c2ccc(NC(=O)c3ccncc3)cc2)cc1	21.3	-0.4	-1.2	0.6	-3.6
CNc1nc(Cl)nc2ncn(C)c12	1.8	-1.1	1.1	0.1	15.8*
Cc1sc(NC(=O)c2ccco2)c(C(=O)c2ccc(Cl)cc2)c1C	-0.8	1.6	1.1	0.3	16.0*
N#C[C@@H]1[C@@H](c2ccc(C3=CCCCC3)cc2)[C@H](CO)N1C(=O)CN1CCOCC1	.	0.4	.	-0.2	9.4
Cc1ccc(OCCSc2nc3ccccc3n2CC(=O)O)cc1	-3.7	12.5	2.9	0.0	16.5*
O=C(Nc1cc(F)ccc1F)N1CC(=O)N2[C@H](CO)[C@H](c3ccc(C#CC4CCCCC4)cc3)[C@H]2C1	.	-2.6	.	-0.4	8.4
CCCc1cc(=O)oc2cc(C)cc(OCC(=O)N[C@@H](CSCc3ccccc3)C(=O)O)c12	.	1.3	-44.0	7.2*	.
S=C(NCCCN1CCOCC1)Nc1cccc(-c2nnc3n2CCCCC3)c1	-3.0	-0.6	0.5	0.0	15.6*
CN1CCN(C(=O)C[C@H]2C=C[C@H](NC(=O)c3ccc4c(c3)OCO4)[C@@H](CO)O2)CC1	.	2.0	.	1.0	4.2
CCC(=O)Nc1ccc2c(c1)C(=O)N(C)C[C@@H](OC)[C@@H](C)CN(C(=O)Cc1ccccn1)[C@@H](C)CO2	.	-0.5	.	0.0	-3.0
COC(=O)C[C@H]1CC[C@H]2[C@H](COc3ccc(NS(=O)(=O)c4ccc(C)cc4)cc3C(=O)N2C)O1	.	-1.2	.	0.1	3.4
C[C@@H]1CCCCO[C@H](CN(C)C)[C@H](C)CN([C@@H](C)CO)C(=O)c2cc(N(C)C)ccc2O1	.	0.8	.	.	4.0
CCc1ccc([C@@H]2CC=C(C(=O)O)[C@H](c3ccccc3)N2S(=O)(=O)c2ccc(C)cc2)cc1	.	6.0	1.3	-0.1	1.3
COc1ccc(CCCNC(=O)C2CCC(=O)N(Cc3ccc(Cl)cc3)C2)cc1 (stereo not given)	0.1	-2.2	1.4	-0.1	31.8*
COc1ccccc1NS(=O)(=O)NC(=O)c1c(C)[nH]c2ccccc12	2.7	-6.4	2.7	-0.2	-1.1
O=C(O)CN1C(=O)/C(=C\C(Br)=C\c2ccccc2)SC1=S	55.0*	19.4	11.9	1.2	5.1

Bioassay records: PubChem, several laboratories
